# Assay results: ChEMBL document CHEMBL4689842, “EUbOPEN Chemogenomics Library wave 1” (2021)
# Columns and labels:
# Type in all cases: toxicity, cell-based
# [1] = test system: HEK-293T; test: Incucyte cell viability with HEK293T; settings: human, 10 µM, compound concentration 10 uM; further: filed as whole numbers so only -1 and 0 and 1 occur
# [2] = test system: Fibroblast; test: Multiplex assay against human fibroblast
# Procedure, shortened: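 Per cents of healthy-nucleus cells form the tubulin, mitochondrial-mass and membrane-permeability phenotype values. Live cells were stained at seeding with Hoechst33342, BioTracker Green Microtubule Cytoskeleton Dye, MitoTracker Red and Annexin V Alexa Fluor 680. After compound addition they were imaged on a CQ1 microscope at 37°C and 5% CO2, and CellPathfinder machine-learning gating split them into Hoechst high-intensity objects or normal cells, normal cells into healthy, pyknosed or fragmented nuclei, and pyknosed cells into mitotic or apoptotic.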
# [3] = test system: U2OS; test: Incucyte cell viability with U2OS; settings: human, 10 µM, compound concentration 10 uM; further: filed as whole numbers so only -1 and 0 and 1 occur
# [4] = 6 h, replicate number 1, timepoint 6 hours
# [5] = 12 h, replicate number 1, timepoint 12 hours
# [6] = 18 h, replicate number 1, timepoint 18 hours
# [7] = 24 h, replicate number 1, timepoint 24 hours
# [8] = 12 h, 1 µM, compound concentration 1 uM, replicate 1
# [9] = 12 h, 1 µM, compound concentration 1 uM, replicate 2
# [10] = 12 h, 10 µM, compound concentration 10 uM, replicate 1
# [11] = 12 h, 10 µM, compound concentration 10 uM, replicate 2
# [12] = 24 h, 1 µM, compound concentration 1 uM, replicate 1
# [13] = 24 h, 1 µM, compound concentration 1 uM, replicate 2
# [14] = 24 h, 10 µM, compound concentration 10 uM, replicate 1
# [15] = 24 h, 10 µM, compound concentration 10 uM, replicate 2
# [16] = 48 h, 1 µM, compound concentration 1 uM, replicate 1
# [17] = 48 h, 1 µM, compound concentration 1 uM, replicate 2
# [18] = 48 h, 10 µM, compound concentration 10 uM, replicate 1
# [19] = 48 h, 10 µM, compound concentration 10 uM, replicate 2
smiles,measurement,setting,value
CC(=O)c1cc(-c2cc(C(=O)NC3CC3)ccc2C)c2ncccn12,Growth Rate,"[1]; 0 h, replicate number 2, timepoint 0 hours",1
same,Growth Rate,[1]; [4],0
same,Growth Rate,[1]; [5],0
same,Growth Rate,[1]; [6],0
same,Growth Rate,[1]; [7],0
same,Population Apoptotic (%),[2]; [8],68%
same,Population Fragmented Nuclei (%),[2]; [8],28%
same,Population Healthy Nuclei (%),[2]; [8],35%
same,Population Hoechst High Intensity Objects (%),[2]; [8],16%
same,Population Membrane Permeable-Phenotype (%),[2]; [8],42%
same,Population Mitochondria Different-Phenotype (%),[2]; [8],3%
same,Population Mitotic Cells (%),[2]; [8],31%
same,Population Normal (%),[2]; [8],83%
same,Population Pyknosed Nuclei (%),[2]; [8],36%
same,Population Tubulin-Different-Phenotype (%),[2]; [8],42%
same,Total Cell Count,[2]; [8],96
same,Population Apoptotic (%),[2]; [9],66%
same,Population Fragmented Nuclei (%),[2]; [9],8%
same,Population Healthy Nuclei (%),[2]; [9],85%
same,Population Hoechst High Intensity Objects (%),[2]; [9],7%
same,Population Membrane Permeable-Phenotype (%),[2]; [9],2%
same,Population Mitochondria Different-Phenotype (%),[2]; [9],7%
same,Population Mitotic Cells (%),[2]; [9],33%
same,Population Normal (%),[2]; [9],92%
same,Population Pyknosed Nuclei (%),[2]; [9],6%
same,Population Tubulin-Different-Phenotype (%),[2]; [9],19%
same,Total Cell Count,[2]; [9],73
same,Population Apoptotic (%),[2]; [10],60%
same,Population Fragmented Nuclei (%),[2]; [10],20%
same,Population Healthy Nuclei (%),[2]; [10],40%
same,Population Hoechst High Intensity Objects (%),[2]; [10],25%
same,Population Membrane Permeable-Phenotype (%),[2]; [10],30%
same,Population Mitochondria Different-Phenotype (%),[2]; [10],23%
same,Population Mitotic Cells (%),[2]; [10],39%
same,Population Normal (%),[2]; [10],75%
same,Population Pyknosed Nuclei (%),[2]; [10],39%
same,Population Tubulin-Different-Phenotype (%),[2]; [10],50%
same,Total Cell Count,[2]; [10],140
same,Population Fragmented Nuclei (%),[2]; [11],11%
same,Population Healthy Nuclei (%),[2]; [11],84%
same,Population Hoechst High Intensity Objects (%),[2]; [11],4%
same,Population Membrane Permeable-Phenotype (%),[2]; [11],3%
same,Population Mitochondria Different-Phenotype (%),[2]; [11],8%
same,Population Mitotic Cells (%),[2]; [11],40%
same,Population Normal (%),[2]; [11],95%
same,Population Pyknosed Nuclei (%),[2]; [11],5%
same,Population Tubulin-Different-Phenotype (%),[2]; [11],17%
same,Total Cell Count,[2]; [11],52
same,Population Apoptotic (%),[2]; [12],66%
same,Population Fragmented Nuclei (%),[2]; [12],25%
same,Population Healthy Nuclei (%),[2]; [12],45%
same,Population Hoechst High Intensity Objects (%),[2]; [12],15%
same,Population Membrane Permeable-Phenotype (%),[2]; [12],51%
same,Population Mitochondria Different-Phenotype (%),[2]; [12],7%
same,Population Mitotic Cells (%),[2]; [12],33%
same,Population Normal (%),[2]; [12],84%
same,Population Pyknosed Nuclei (%),[2]; [12],29%
same,Population Tubulin-Different-Phenotype (%),[2]; [12],43%
same,Total Cell Count,[2]; [12],108
same,Population Apoptotic (%),[2]; [13],0%
same,Population Fragmented Nuclei (%),[2]; [13],3%
same,Population Healthy Nuclei (%),[2]; [13],91%
same,Population Hoechst High Intensity Objects (%),[2]; [13],4%
same,Population Membrane Permeable-Phenotype (%),[2]; [13],3%
same,Population Mitochondria Different-Phenotype (%),[2]; [13],9%
same,Population Mitotic Cells (%),[2]; [13],100%
same,Population Normal (%),[2]; [13],95%
same,Population Pyknosed Nuclei (%),[2]; [13],5%
same,Population Tubulin-Different-Phenotype (%),[2]; [13],12%
same,Total Cell Count,[2]; [13],70
same,Population Apoptotic (%),[2]; [14],57%
same,Population Fragmented Nuclei (%),[2]; [14],21%
same,Population Healthy Nuclei (%),[2]; [14],47%
same,Population Hoechst High Intensity Objects (%),[2]; [14],15%
same,Population Membrane Permeable-Phenotype (%),[2]; [14],24%
same,Population Mitochondria Different-Phenotype (%),[2]; [14],9%
same,Population Mitotic Cells (%),[2]; [14],42%
same,Population Normal (%),[2]; [14],84%
same,Population Pyknosed Nuclei (%),[2]; [14],31%
same,Population Tubulin-Different-Phenotype (%),[2]; [14],65%
same,Total Cell Count,[2]; [14],151
same,Population Apoptotic (%),[2]; [15],48%
same,Population Fragmented Nuclei (%),[2]; [15],11%
same,Population Healthy Nuclei (%),[2]; [15],63%
same,Population Hoechst High Intensity Objects (%),[2]; [15],2%
same,Population Membrane Permeable-Phenotype (%),[2]; [15],8%
same,Population Mitochondria Different-Phenotype (%),[2]; [15],12%
same,Population Mitotic Cells (%),[2]; [15],51%
same,Population Normal (%),[2]; [15],97%
same,Population Pyknosed Nuclei (%),[2]; [15],24%
same,Population Tubulin-Different-Phenotype (%),[2]; [15],18%
same,Total Cell Count,[2]; [15],62
same,Population Apoptotic (%),[2]; [16],42%
same,Population Fragmented Nuclei (%),[2]; [16],40%
same,Population Healthy Nuclei (%),[2]; [16],46%
same,Population Hoechst High Intensity Objects (%),[2]; [16],10%
same,Population Membrane Permeable-Phenotype (%),[2]; [16],34%
same,Population Mitochondria Different-Phenotype (%),[2]; [16],2%
same,Population Mitotic Cells (%),[2]; [16],57%
same,Population Normal (%),[2]; [16],89%
same,Population Pyknosed Nuclei (%),[2]; [16],13%
same,Population Tubulin-Different-Phenotype (%),[2]; [16],20%
same,Total Cell Count,[2]; [16],119
same,Population Apoptotic (%),[2]; [17],33%
same,Population Fragmented Nuclei (%),[2]; [17],30%
same,Population Healthy Nuclei (%),[2]; [17],66%
same,Population Hoechst High Intensity Objects (%),[2]; [17],7%
same,Population Membrane Permeable-Phenotype (%),[2]; [17],12%
same,Population Mitochondria Different-Phenotype (%),[2]; [17],1%
same,Population Mitotic Cells (%),[2]; [17],66%
same,Population Normal (%),[2]; [17],92%
same,Population Pyknosed Nuclei (%),[2]; [17],3%
same,Population Tubulin-Different-Phenotype (%),[2]; [17],32%
same,Total Cell Count,[2]; [17],101
same,Population Apoptotic (%),[2]; [18],52%
same,Population Fragmented Nuclei (%),[2]; [18],30%
same,Population Healthy Nuclei (%),[2]; [18],51%
same,Population Hoechst High Intensity Objects (%),[2]; [18],17%
same,Population Membrane Permeable-Phenotype (%),[2]; [18],27%
same,Population Mitochondria Different-Phenotype (%),[2]; [18],6%
same,Population Mitotic Cells (%),[2]; [18],47%
same,Population Normal (%),[2]; [18],82%
same,Population Pyknosed Nuclei (%),[2]; [18],17%
same,Population Tubulin-Different-Phenotype (%),[2]; [18],45%
same,Total Cell Count,[2]; [18],145
same,Population Apoptotic (%),[2]; [19],75%
same,Population Fragmented Nuclei (%),[2]; [19],26%
same,Population Healthy Nuclei (%),[2]; [19],69%
same,Population Hoechst High Intensity Objects (%),[2]; [19],9%
same,Population Membrane Permeable-Phenotype (%),[2]; [19],16%
same,Population Mitochondria Different-Phenotype (%),[2]; [19],8%
same,Population Mitotic Cells (%),[2]; [19],25%
same,Population Normal (%),[2]; [19],90%
same,Population Pyknosed Nuclei (%),[2]; [19],4%
same,Population Tubulin-Different-Phenotype (%),[2]; [19],35%
same,Total Cell Count,[2]; [19],107
same,Growth Rate,"[3]; 0 h, replicate number 1, timepoint 0 hours",0
same,Growth Rate,[3]; [4],0
same,Growth Rate,[3]; [5],0
same,Growth Rate,[3]; [6],0
same,Growth Rate,[3]; [7],0
